Reference: article PMC3514014 (Molecular and biochemical parasitology, 2010)
Where a SMILES comes first, the peptide text is derived from it. Where no end group is shown, it is not given here. The star is where a group is joined. ACC = NC(=O)Cc1cc(=O)oc2cc(N*)ccc12; AMC = Cc1cc(=O)oc2cc(N*)ccc12

How the values were obtained:
cathepsin C [1] = settings: cited from earlier work
[2] = biological target: T1, recombinant DPAP1 (rDPAP1) (Plasmodium falciparum, UniProt Q8IIJ9); assay type: biochemical; settings: for hydrolysis of the substrate: recombinant DPAP1, concentrations up to 500 μM; for Km / kcat: rDPAP1, 25 °C, pH 6.0, 30 mM chloride, mean ± SD, triplicate, NH = no hydrolysis
T1 sequence (Q8IIJ9 28-209 limits assumed): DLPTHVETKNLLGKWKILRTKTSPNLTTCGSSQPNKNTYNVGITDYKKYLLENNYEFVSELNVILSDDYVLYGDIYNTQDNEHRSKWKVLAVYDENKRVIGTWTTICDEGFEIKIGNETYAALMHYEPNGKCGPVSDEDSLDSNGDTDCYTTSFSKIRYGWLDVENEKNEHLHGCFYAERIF
T1 sequence (Q8IIJ9 370-599 limits assumed): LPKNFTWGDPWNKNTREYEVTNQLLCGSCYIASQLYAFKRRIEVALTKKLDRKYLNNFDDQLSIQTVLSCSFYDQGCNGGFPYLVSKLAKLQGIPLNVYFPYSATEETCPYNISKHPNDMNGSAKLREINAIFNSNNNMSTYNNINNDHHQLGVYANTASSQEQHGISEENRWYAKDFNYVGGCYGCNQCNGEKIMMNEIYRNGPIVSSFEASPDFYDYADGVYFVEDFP
T1 sequence (Q8IIJ9 600-700 limits assumed): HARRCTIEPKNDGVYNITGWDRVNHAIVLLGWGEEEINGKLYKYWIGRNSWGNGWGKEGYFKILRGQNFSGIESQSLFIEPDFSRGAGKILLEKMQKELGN

native DPAP1 (nDPAP1) [3] = biological target: T2, native DPAP1 (nDPAP1) (Plasmodium falciparum, UniProt Q8IIJ9); assay type: biochemical; settings: for hydrolysis of the substrate: native DPAP1, concentrations up to 500 μM; for kcat: nDPAP1, 25 °C, pH 6.0, 30 mM chloride, mean ± SD, triplicate, NH = no hydrolysis
T2 sequence (Q8IIJ9 28-209 limits assumed): T1 sequence (Q8IIJ9 28-209 limits assumed)
T2 sequence (Q8IIJ9 370-599 limits assumed): T1 sequence (Q8IIJ9 370-599 limits assumed)
T2 sequence (Q8IIJ9 600-700 limits assumed): T1 sequence (Q8IIJ9 600-700 limits assumed)

[4] = biological target: T1, recombinant DPAP1 (rDPAP1); assay: Inhibition of recombinant DPAP1; assay type: biochemical
Method in brief: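 Recombinant E. coli-expressed DPAP1-His6, activated by TEV cleavage, at 0.8 nM. Run at 25 °C in 50 mM sodium MES pH 6.0 with 2 mM dithiothreitol and 1 mM EDTA, total chloride held at 30 mM with NaCl. Fluorogenic release read against an AMC standard, in triplicate. Rates taken from linear progress-curve segments after ~15 min lag; Ki by Dixon method.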

[5] = test system: recombinant human cathepsin C; assay type: biochemical; settings: for Km / kcat: 25 °C, pH 6.0, 30 mM chloride, mean ± SD, triplicate
cathepsin C [6] = assay: Inhibition of cathepsin C under the DPAP1 assay conditions; assay type: biochemical, human; settings: assay conditions used for DPAP1
native DPAP1 (nDPAP1) [7] = biological target: T2, native DPAP1 (nDPAP1); assay: Inhibition of native DPAP1; assay type: biochemical; settings: Fig. 4 and Fig. S4, stated in words
cathepsin C [8] = settings: cited from earlier work; remark: listed apart in the source
[9] = recombinant DPAP1, Fig. 4 and Fig. S4, stated in words

In the case of `Cc1cc(=O)oc2cc(NC(=O)C(Cc3ccccc3)NC(=O)C(N)C(C)C)ccc12` (stereo not drawn) [Val-Phe-AMC] (H-Val-Phe-{AMC}; configuration not given here), the “increase in kcat/Km relative to Pro-Phe-AMC” value (cathepsin C [1]) is listed as 10 fold.
With `N=C(N)NCCC[C@H](NC(=O)[C@@H](N)Cc1ccccc1)C(=O)Nc1ccc2c(CC(N)=O)cc(=O)oc2c1` [Phe-Arg-ACC] (H-Phe-Arg-{ACC}) the “hydrolysis of the substrate” value [2] was “no hydrolysis was observed”, the “hydrolysis of the substrate” value (native DPAP1 (nDPAP1) [3]) was “no hydrolysis was observed” and the mode of inhibition ([4]; rDPAP1, hydrolysis of Pro-Arg-AMC, Dixon analysis) was “purely competitive”. The Ki ([4]; rDPAP1, inhibition of hydrolysis of Pro-Arg-AMC, Dixon analysis) was 2200 nM and the “kinetic behaviour as substrate” value ([5]; Fig. S3) was “substrate inhibition was observed”.
With `Cc1cc(=O)oc2cc(NC(=O)[C@H](CCCN=C(N)N)NC(=O)[C@@H]3CCCN3)ccc12` [Pro-Arg-AMC] (H-Pro-Arg-{AMC}) the Km [2] was 79 ± 2 µM, the kcat [2] was 1.8 ± 0.1 s⁻¹ and the kcat (native DPAP1 (nDPAP1) [3]) was 6.2 ± 0.4 s⁻¹. The Km [5] was 130 ± 10 µM and the kcat [5] was 490 ± 10 s⁻¹.
In the case of Arg-Arg-{ACC}, the “hydrolysis of the substrate” value [2] is reported as “no hydrolysis was observed” and the “hydrolysis of the substrate” value (native DPAP1 (nDPAP1) [3]) is reported as “no hydrolysis was observed”.
With `CC[C@H](N)C(=O)NNC(=O)N[C@@H](CCc1ccccc1)C(=O)N[C@@H](C)Cc1cccc(F)c1` [compound 1, 1-(2S-2-aminobutanoyl)-4-{2S-N-[2S-3-(m-fluorophenyl)propan-2-yl-amide]-4-phenylbutan-2-yl-amide}semicarbazide] the type of inhibition (cathepsin C [6]) was “slow, tight-binding inhibitor”, the Ki (native DPAP1 (nDPAP1) [7]) was “sub-nanomolar” and the Ki [4, 9] was “sub-nanomolar”.
In the case of `NC(Cc1ccccc1)C(=O)NCC(=O)O` (racemic) [DL-Phe-Gly], the “inhibition of cathepsin C” value (cathepsin C [8]) is listed as “competitively inhibited”.
In the case of `NC(=O)[C@@H](N)Cc1ccccc1` [phenylalaninamide], the “inhibition of cathepsin C” value (cathepsin C [8]) is listed as “competitively inhibited”.
In the case of `Cc1cc(=O)oc2cc(NC(=O)[C@H](CCCN=C(N)N)NC(=O)[C@@H](N)CCCN=C(N)N)ccc12` [Arg-Arg-AMC] (H-Arg-Arg-{AMC}), the “turnover of the substrate” value [5] is reported as “no turnover”.
`CC(C)[C@H](N)C(=O)N[C@@H](CCCNC(=N)N)C(=O)Nc1ccc2c(CC(N)=O)cc(=O)oc2c1` [Val-Arg-ACC] (H-Val-Arg-{ACC}) gave a Km [2] of 20 ± 1 µM, a kcat [2] of 0.72 ± 0.02 s⁻¹ and a kcat (native DPAP1 (nDPAP1) [3]) of 3.5 ± 0.1 s⁻¹. It also gave a Km [5] of 51 ± 8 µM and a kcat [5] of 180 ± 10 s⁻¹.
Work on `CC[C@H](C)[C@H](N)C(=O)N[C@@H](CCCNC(=N)N)C(=O)Nc1ccc2c(CC(N)=O)cc(=O)oc2c1` [Ile-Arg-ACC] yielded a Km [2] of 3.9 ± 0.2 µM, a kcat [2] of 0.072 ± 0.003 s⁻¹ and a Km [5] of 28 ± 2 µM. It also gave a kcat [5] of 17 ± 1 s⁻¹.
In the case of `CC[C@H](N)C(=O)NC(C#N)Cc1ccccc1` (stereo partly shown) [compound 2, S-2-aminobutyryl-phenylalanine-nitrile], the Ki (native DPAP1 (nDPAP1) [7]) is reported as “single-digit nanomolar” and the Ki [4, 9] is reported as “single-digit nanomolar”.
For `N[C@@H](Cc1ccccc1)C(=O)N[C@@H](Cc1ccccc1)C(=O)O` [L-Phe-L-Phe] (H-Phe-Phe-OH), the “inhibition of cathepsin C” value (cathepsin C [8]) is listed as “competitively inhibited”.
